Measured values published in ChEMBL document CHEMBL1817578, “2-({6-[(3R)-3-amino-3-methylpiperidine-1-yl]-1,3-dimethyl-2,4-dioxo-1,2,3,4-tetrahydro-5H-pyrrolo[3,2-d]pyrimidine-5-yl}methyl)-4-fluorobenzonitrile (DSR-12727): a potent, orally active dipeptidyl peptidase IV inhibitor without mechanism-based inactivation of CYP3A” (Bioorg Med Chem, 2011).
Calls of active or inactive are those of the source. No cut-off for these calls is given here.

How the values were obtained:
[1] = target: T1, Prolyl endopeptidase FAP (Homo sapiens, UniProt Q12884); test: Inhibition of FAPalpha
T1 sequence (Q12884 whole entry): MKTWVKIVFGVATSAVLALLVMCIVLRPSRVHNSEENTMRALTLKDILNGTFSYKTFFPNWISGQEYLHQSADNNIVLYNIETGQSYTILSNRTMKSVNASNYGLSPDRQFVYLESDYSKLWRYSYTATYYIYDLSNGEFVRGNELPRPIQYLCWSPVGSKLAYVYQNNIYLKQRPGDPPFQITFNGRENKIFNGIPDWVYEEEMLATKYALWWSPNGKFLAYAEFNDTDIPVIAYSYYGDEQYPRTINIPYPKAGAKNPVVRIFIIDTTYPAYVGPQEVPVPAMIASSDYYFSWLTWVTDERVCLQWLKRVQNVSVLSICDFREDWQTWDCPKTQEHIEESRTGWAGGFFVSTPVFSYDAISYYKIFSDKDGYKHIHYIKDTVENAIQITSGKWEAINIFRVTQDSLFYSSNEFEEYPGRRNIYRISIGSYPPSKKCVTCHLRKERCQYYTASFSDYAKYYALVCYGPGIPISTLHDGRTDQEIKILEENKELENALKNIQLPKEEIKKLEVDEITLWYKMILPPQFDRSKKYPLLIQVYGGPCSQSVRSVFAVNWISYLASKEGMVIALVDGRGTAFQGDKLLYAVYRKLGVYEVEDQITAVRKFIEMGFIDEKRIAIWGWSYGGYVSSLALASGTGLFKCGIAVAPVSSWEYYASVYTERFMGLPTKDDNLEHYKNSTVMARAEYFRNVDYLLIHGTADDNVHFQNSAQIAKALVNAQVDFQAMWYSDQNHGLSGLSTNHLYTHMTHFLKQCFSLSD

[2] = target: Xaa-Pro aminopeptidase 2 (Homo sapiens, UniProt O43895); test: Inhibition of aminopeptidase P
Sequence of Xaa-Pro aminopeptidase 2 (O43895 whole entry): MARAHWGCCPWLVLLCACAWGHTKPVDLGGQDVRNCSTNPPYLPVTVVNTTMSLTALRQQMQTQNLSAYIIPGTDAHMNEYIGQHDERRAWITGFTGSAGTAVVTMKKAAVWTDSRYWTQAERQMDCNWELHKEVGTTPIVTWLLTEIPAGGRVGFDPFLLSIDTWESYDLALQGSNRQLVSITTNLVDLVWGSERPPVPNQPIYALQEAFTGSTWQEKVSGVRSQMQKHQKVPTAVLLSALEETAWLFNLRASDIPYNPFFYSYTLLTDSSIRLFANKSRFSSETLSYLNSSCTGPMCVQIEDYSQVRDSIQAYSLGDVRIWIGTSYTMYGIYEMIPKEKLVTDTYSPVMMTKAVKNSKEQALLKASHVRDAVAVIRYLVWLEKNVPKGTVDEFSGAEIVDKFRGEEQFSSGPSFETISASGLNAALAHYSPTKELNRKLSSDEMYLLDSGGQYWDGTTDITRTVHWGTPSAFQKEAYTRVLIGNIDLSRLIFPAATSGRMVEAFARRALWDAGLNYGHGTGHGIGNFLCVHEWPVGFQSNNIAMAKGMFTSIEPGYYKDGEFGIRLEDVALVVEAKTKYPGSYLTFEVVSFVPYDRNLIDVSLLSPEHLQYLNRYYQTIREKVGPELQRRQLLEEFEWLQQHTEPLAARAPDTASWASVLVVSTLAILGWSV

[3] = Volume of distribution at steady state in monkey at 1 mg/kg, iv; type: ADME, organism-based, Macaca mulatta; set-up: dose 1 mg/kg, route intravenous; settings: rhesus monkey, in vivo, read-out: Vdss
[4] = system: Rattus norvegicus; test: In vivo inhibition of DPP4 in Zucker fatty rat plasma assessed as AMC production at 3 mg/kg, po after 3 hrs by fluorescence microplate reader analysis; type: functional, organism-based; set-up: dose 3 mg/kg
Method in brief: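 Male Zucker fatty rats, 9 weeks old, fasted 24 h and kept fasted to 12 h post-dose; test compound solution given by oral gavage at 1.0 or 3.0 mg/kg. Blood sampled at -0.5 h and 0.25–24 h. Plasma DPP-4 measured as AMC release from Gly-Pro-MCA (100 µmol/L working solution), pH 7.8 HEPES buffer, Ex 380/Em 460 nm for 3 min, AMC calibration, duplicates; n = 4–5.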

[5] = target: T2, Muscarinic acetylcholine receptor M2 (Homo sapiens, UniProt P08172); test: Binding affinity to muscarinic receptor 2
T2 sequence (P08172 whole entry): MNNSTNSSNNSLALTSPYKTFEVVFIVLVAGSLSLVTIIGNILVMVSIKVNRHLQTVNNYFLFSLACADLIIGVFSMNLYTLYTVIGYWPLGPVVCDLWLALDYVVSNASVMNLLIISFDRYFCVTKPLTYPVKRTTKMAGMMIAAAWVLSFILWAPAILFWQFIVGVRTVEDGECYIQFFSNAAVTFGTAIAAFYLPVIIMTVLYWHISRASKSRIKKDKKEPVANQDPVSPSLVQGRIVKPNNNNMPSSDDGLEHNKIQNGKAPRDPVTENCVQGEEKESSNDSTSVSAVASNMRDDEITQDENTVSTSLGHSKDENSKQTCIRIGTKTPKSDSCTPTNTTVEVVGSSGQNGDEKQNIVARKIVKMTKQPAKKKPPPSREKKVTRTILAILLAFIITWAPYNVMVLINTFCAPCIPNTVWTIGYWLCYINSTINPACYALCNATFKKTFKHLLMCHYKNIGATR

[6] = Clearance in dog at 1 mg/kg, iv; type: ADME, organism-based, Canis lupus familiaris; set-up: dose 1 mg/kg, route intravenous; settings: in vivo
[7] = system: Rattus norvegicus; test: Antidiabetic activity in po dosed Zucker fatty rat assessed as reduction of blood glucose level pretreated 30 mins before glucose challenge by oral glucose tolerance test; type: functional, organism-based
Method in brief: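 Male Zucker fatty rats, 10 weeks old, fasted 24 h, with Zucker lean rats as reference. Oral dose of 0.03–1.0 mg/kg in 0.5% methylcellulose, or vehicle alone, 30 min before oral glucose at 2 g/kg. Tail blood taken at -30, 0, 10, 30, 60 and 120 min and deproteinized with perchloric acid. Glucose measured by colorimetric kit (A505–A700) in duplicate. AUC over 0–120 min; n = 4–9; Dunnett test.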

[8] = target: T3, Prolyl endopeptidase (Homo sapiens, UniProt P48147); test: Inhibition of prolyl oligopeptidase
T3 sequence (P48147 whole entry): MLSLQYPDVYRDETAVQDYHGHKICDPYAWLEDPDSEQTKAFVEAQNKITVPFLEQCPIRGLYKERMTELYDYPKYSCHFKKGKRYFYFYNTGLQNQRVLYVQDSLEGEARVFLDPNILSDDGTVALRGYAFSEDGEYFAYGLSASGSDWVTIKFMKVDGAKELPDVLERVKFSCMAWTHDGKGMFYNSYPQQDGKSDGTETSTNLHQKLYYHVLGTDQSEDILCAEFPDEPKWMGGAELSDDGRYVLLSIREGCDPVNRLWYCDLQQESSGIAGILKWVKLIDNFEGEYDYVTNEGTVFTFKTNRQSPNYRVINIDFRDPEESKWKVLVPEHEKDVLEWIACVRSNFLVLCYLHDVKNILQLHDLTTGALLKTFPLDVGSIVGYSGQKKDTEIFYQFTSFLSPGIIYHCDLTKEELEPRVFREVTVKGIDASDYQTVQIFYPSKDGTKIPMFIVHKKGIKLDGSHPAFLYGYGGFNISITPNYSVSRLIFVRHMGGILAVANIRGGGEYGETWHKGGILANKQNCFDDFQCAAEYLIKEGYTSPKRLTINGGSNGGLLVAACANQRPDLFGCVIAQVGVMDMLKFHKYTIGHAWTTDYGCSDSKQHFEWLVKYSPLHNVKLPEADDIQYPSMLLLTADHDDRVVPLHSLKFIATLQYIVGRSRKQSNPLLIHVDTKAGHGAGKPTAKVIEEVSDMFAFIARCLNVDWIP

- IC50 [1]: > 50 µM
- IC50 [2]: > 50 µM
- Vd [3]: 10 L/kg
- IC50 [5]: > 10 µM
- clearance [6]: 29 mL/min/kg
- IC50 [8]: > 50 µM
Structure (SMILES): Cn1c(=O)c2c(cc(N3CCC[C@@](C)(N)C3)n2Cc2cc(F)ccc2C#N)n(C)c1=O
- inhibition [4]: Active
- Activity [7]: Dose-dependent effect
